The source of these data is PubChem BioAssay.

Activity calls are given as the source filed them.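 The calls were made as follows, unless noted: active = viability at or below 30% in both replicate assays; inconclusive = viability at or below 30% in just one of the two assays; inactive = the rest.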

A short description of assay [1]: Her2 expression decrease, cell viability multiplex – SKBR3 breast tumor cells, AlphaScreen, ATP viability, primary screen (AID 461;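 active = Her2 level under about 52% in both replicate screens, with viability over 70% of control, limit read from the data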;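 as to Her2 level: lower value means less Her2 protein in the cells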;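 as to viability: percent of carrier control wells set as 100% viability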). The conditions noted are these: SKBR3 Her2 protein level, 18-24 h, measured here: SKBR3 viability, ATP luminescence, at 10 µM.
Assay [2] addresses Receptor tyrosine-protein kinase erbB-2 (Homo sapiens) (UniProt P04626). The assay is described as above. The following applies: 18-24 h, at 10 µM, stronger effect = lower value.
Assay [3] is described as follows: reduced viability of SK-BR-3 breast cancer cells – cell-based, 24 h, human, pilot screen (AID 572;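 active = viability at or below 10% of carrier control in both of two separate runs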;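 also: compound exposure lasted between 18 and 24 h rather than exactly 24 h; 100% = carrier-treated control wells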). The conditions noted are these: SK-BR-3 viability, CellTiter-Glo luminescence, at 10 µM, stronger effect = lower value.
Assay [4] in a line: HUVEC growth inhibition – cell-based, human, primary screen (AID 575).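 Also: 100% = median of untreated cell wells with 0.1% DMSO on each plate.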 The conditions noted are these: HUVEC proliferation, CellTiter-Glo luminescence, 72 h; at 10 µM; stronger effect = lower value. The essentials:
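Timing: 72 h treatment at 37 °C; material: HUVEC primary cells; technique: CellTiter-Glo luminescence measuring cellular ATP; controls: vehicle and MePR control wells; measure: percent of median DMSO-control luminescence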

Assay [5] in a line: H69AR cell proliferation blockers – human, duplicate replicates, primary screen (AID 580;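 active = viability at or under a set limit in both replicates, limit being median viability minus 3 SD, cut at about 48% in these data, passing the limit was not always enough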;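 also: 100% = mean luminescence of untreated wells and 0% = no signal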). The conditions noted are these: H69AR lung tumor cells viability, ATP luminescence, 72 h; at 10 µM; stronger effect = lower value.
The nature of assay [6]: MRP1 drug-resistance reversers in H69AR cells – cell-based, doxorubicin co-treatment, pilot screen (AID 601;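 active = viability loss from added drug above about 55%, and viability with drug at most 40%, in both replicates, limit read from the data, passing the limit was not always enough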). The following applies: CellTiter-Glo, 72 h, at 10 µM; for differential viability (reversal): stronger effect = higher value. For orientation: In ATP-based viability assays light output follows the ATP content of the culture.
Assay [7] in a line: yeast transport mutant growth inhibition pilot in 384-well plates, post-Golgi transport modulator project (AID 636; in the data active = inhibition above about 31%). The following applies: absorbance 615 nm, about 18 h, stronger effect = higher value.
Assay [8] can be described thus: growth suppression of yeast trafficking mutant, preliminary HTS, modulators of trafficking downstream of Golgi apparatus project, 1536-format plate, OD 615 nm (AID 637; in the data active = inhibition above about 30%). The conditions noted are these: yeast transport mutant growth, absorbance 615 nm, 18 h; stronger effect = higher value.
Setting [9] is: H69AR cells + 2 uM doxorubicin, measured here: viability with 2 uM doxorubicin, stronger effect = lower value.
The mark [10] stands for this setting: H69AR cells, compound alone cytotoxicity.

Receptor tyrosine-protein kinase erbB-2 (Homo sapiens), sequence (P04626 whole entry, looked up): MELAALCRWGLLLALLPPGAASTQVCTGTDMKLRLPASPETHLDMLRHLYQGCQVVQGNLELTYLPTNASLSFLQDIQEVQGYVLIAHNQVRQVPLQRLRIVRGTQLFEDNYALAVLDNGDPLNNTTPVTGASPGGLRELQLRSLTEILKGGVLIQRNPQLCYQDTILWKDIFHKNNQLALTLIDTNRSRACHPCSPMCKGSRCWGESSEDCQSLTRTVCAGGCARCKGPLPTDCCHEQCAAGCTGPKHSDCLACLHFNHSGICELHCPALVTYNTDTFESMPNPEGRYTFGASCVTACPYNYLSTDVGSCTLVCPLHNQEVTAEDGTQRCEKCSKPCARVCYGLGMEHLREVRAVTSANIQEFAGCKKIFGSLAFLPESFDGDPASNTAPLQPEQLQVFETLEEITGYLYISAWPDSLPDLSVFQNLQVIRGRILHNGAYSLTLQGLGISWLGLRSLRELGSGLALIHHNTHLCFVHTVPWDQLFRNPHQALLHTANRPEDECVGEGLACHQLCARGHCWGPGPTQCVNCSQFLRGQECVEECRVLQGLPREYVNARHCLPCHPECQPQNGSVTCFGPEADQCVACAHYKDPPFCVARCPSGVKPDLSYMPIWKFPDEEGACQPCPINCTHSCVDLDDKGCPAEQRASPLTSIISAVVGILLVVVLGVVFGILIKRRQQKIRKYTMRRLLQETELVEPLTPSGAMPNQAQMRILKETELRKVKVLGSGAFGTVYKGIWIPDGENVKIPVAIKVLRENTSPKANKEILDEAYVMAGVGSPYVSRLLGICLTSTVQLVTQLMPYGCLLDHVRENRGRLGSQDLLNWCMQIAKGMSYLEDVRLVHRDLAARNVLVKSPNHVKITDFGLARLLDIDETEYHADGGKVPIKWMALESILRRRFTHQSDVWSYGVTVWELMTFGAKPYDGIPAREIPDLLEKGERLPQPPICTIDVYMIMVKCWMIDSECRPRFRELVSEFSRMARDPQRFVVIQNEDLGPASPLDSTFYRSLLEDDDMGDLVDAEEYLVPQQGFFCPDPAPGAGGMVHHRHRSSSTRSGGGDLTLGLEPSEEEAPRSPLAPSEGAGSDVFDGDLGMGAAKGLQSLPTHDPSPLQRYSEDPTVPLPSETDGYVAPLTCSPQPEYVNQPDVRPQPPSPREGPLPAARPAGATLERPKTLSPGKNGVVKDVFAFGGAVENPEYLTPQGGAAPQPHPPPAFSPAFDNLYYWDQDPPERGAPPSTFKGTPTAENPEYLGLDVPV

As a reminder, the viability is a read-out of living cells in per cent, often relative to untreated cells. A word on the inhibition: it is the drop in the measured response relative to a control, in per cent. With `COc1cccc2cc(C(=O)C3=C(O)C(=O)N(CCCN4CCOCC4)C3c3ccncc3)oc12` (stereo not given), the viability in assay [1] was 98%; in assay [3] it was 98% (inactive); in assay [4], 110% (inactive); in assay [5], 96.8% (inactive); in assay [6] (setting [9]), 99.6%; in assay [6] (setting [10]) it was 96.8%. Also, the Her2 level in assay [2] was 142% (inactive). For the same molecule, in assay [6] (H69AR cells + 2 uM doxorubicin), the differential viability (reversal) was -2.74% (inactive). In addition, the inhibition in assay [7] is -5.19% (inactive); in assay [8], -5.5% (inactive).

On to `CCCOc1ccc(C2c3c(oc4ccccc4c3=O)C(=O)N2CCCN2CCOCC2)cc1` (stereo not given), for which the viability in assay [1] is 84.5%; in assay [3], 84.5% (inactive); in assay [4] it was 90.3% (inactive); in assay [5] it was 71.6% (inactive); in assay [6] (setting [9]) it was 71%; in assay [6] (setting [10]), 71.6%. The Her2 level in assay [2] is 77.5% (inactive). For the same molecule, the differential viability (reversal) in assay [6] (H69AR cells + 2 uM doxorubicin) is 0.68% (inactive). Further, the results for the inhibition in assay [7] and in assay [8] were -3.73% (inactive) and -4.26% (inactive), respectively.

On to `CCCn1c(=O)c2ccccc2n2c(SCc3cc(=O)n4ccsc4n3)nnc12`, for which the viability in assay [1] was 79.5%; in assay [3] it was 79.5% (inactive); in assay [4], 104% (inactive); in assay [5], 82.1% (inactive); in assay [6] (setting [9]) it was 67.6%; in assay [6] (setting [10]) it was 82.1%. Also, the Her2 level in assay [2] was 90.5% (inactive). The differential viability (reversal) in assay [6] (H69AR cells + 2 uM doxorubicin) was 14.6% (inactive). Further, the inhibition in assay [7] is -1.18% (inactive); in assay [8], -12.1% (inactive).

`COc1cccc(NC(=O)NC2(C(F)(F)F)Oc3ccccc3O2)c1`: the viability in assay [1] is 91.5%; in assay [3], 91.5% (inactive); in assay [4], 69.1% (inactive); in assay [5] it was 30.7% (active); in assay [6] (setting [9]), 48.1%; in assay [6] (setting [10]) it was 30.7%. Also, the Her2 level in assay [2] was 98% (inactive). Besides, the differential viability (reversal) in assay [6] (H69AR cells + 2 uM doxorubicin) was -17.4% (inactive). For the same molecule, the inhibition in assay [7] is -5.07% (inactive); in assay [8], -0.16% (inactive).

In the case of `CCN(c1cccc(C)c1)S(=O)(=O)c1ccc2[nH]c(=O)c(=O)[nH]c2c1`, the viability in assay [1] is 108%; in assay [3], 108% (inactive); in assay [4], 88.7% (inactive); in assay [5], 92.1% (inactive); in assay [6] (setting [9]), 90.8%; in assay [6] (setting [10]), 92.1%. For the same molecule, the Her2 level in assay [2] is 75% (inactive). Further, the differential viability (reversal) in assay [6] (H69AR cells + 2 uM doxorubicin) is 1.35% (inactive). Moreover, the inhibition is -2.24% (inactive) in assay [7] and 0.91% (inactive) in assay [8].

Regarding `Cc1nn(C(=O)c2cc3sccc3[nH]2)c(C)c1C`, the viability in assay [1] is 95%; in assay [3] it was 95% (inactive); in assay [4], 74.1% (inactive); in assay [5], 106% (inactive); in assay [6] (setting [9]), 103%; in assay [6] (setting [10]) it was 106%. The Her2 level in assay [2] was 104% (inactive). In addition, the differential viability (reversal) in assay [6] (H69AR cells + 2 uM doxorubicin) was 2.57% (inactive). Besides, the inhibition in assay [7] is -4.47% (inactive); in assay [8], -4.83% (inactive).

As for `O=C(Nc1ccc(N2CCOCC2)cc1)c1cc2ccccc2o1`, the viability in assay [1] is 99.5%; in assay [3], 99.5% (inactive); in assay [4], 109% (inactive); in assay [5], 85.7% (inactive); in assay [6] (setting [9]), 82.6%; in assay [6] (setting [10]), 85.7%. Moreover, in assay [2], the Her2 level is 117% (inactive). In addition, the differential viability (reversal) in assay [6] (H69AR cells + 2 uM doxorubicin) is 3.15% (inactive). The inhibition is -0.26% (inactive) in assay [7] and -10.8% (inactive) in assay [8].

Regarding `CCOC(=O)CSc1nc2cccnc2n1-c1ccc(F)cc1`, the viability was 108% in assay [1]; 108% (inactive) in assay [3]; 103% (inactive) in assay [4]; 102% (inactive) in assay [5]; 92.4% in assay [6] (setting [9]); 102% in assay [6] (setting [10]). For the same molecule, the Her2 level in assay [2] was 117% (inactive). Also, the differential viability (reversal) in assay [6] (H69AR cells + 2 uM doxorubicin) was 9.83% (inactive). Further, the figures for the inhibition in assay [7] and in assay [8] were -4.8% (inactive) and -8.1% (inactive), respectively.

For `O=C1C(c2ccncc2)=C(O)c2ccccc21`, the viability in assay [1] was 100%; in assay [3], 100% (inactive); in assay [4], 73.6% (inactive); in assay [5], 82.2% (inactive); in assay [6] (setting [9]), 85.9%; in assay [6] (setting [10]), 82.2%. For the same molecule, in assay [2], the Her2 level was 87% (inactive). Moreover, the differential viability (reversal) in assay [6] (H69AR cells + 2 uM doxorubicin) was -3.63% (inactive). Further, the inhibition is -1.05% (inactive) in assay [7] and 12.7% (inactive) in assay [8].

Regarding `NC(=O)CCS(=O)(=O)CCN1CCCCC1`, the viability in assay [1] was 93.5%; in assay [3], 93.5% (inactive); in assay [4], 102% (inactive); in assay [5] it was 93.2% (inactive); in assay [6] (setting [9]), 93.7%; in assay [6] (setting [10]), 93.2%. Also, the Her2 level in assay [2] is 86% (inactive). The differential viability (reversal) in assay [6] (H69AR cells + 2 uM doxorubicin) is -0.51% (inactive). For the same molecule, the inhibition is -0.13% (inactive) in assay [7] and -2.95% (inactive) in assay [8].

Turning to `COc1ccc(-c2nnc(SCC(=O)c3cc(C)n(Cc4cccs4)c3C)o2)cc1`, the viability is 99.5% in assay [1]; 99.5% (inactive) in assay [3]; 90.9% (inactive) in assay [4]; 87.5% (inactive) in assay [5]; 85.7% in assay [6] (setting [9]); 87.5% in assay [6] (setting [10]). Also, the Her2 level in assay [2] is 114% (inactive). In addition, the differential viability (reversal) in assay [6] (H69AR cells + 2 uM doxorubicin) is 1.84% (inactive). Besides, the inhibition in assay [7] was 2.6% (inactive); in assay [8], 18.2% (inactive).

As to `CCOC(=O)N1CCC(N2C(=O)c3ccccc3C2Nc2ccc3c(C)cc(=O)oc3c2)CC1` (stereo not given), the viability was 76% in assay [1]; 76% (inactive) in assay [3]; 115% (inactive) in assay [4]; 83.4% (inactive) in assay [5]; 69.5% in assay [6] (setting [9]); 83.4% in assay [6] (setting [10]). In addition, in assay [2], the Her2 level was 105% (inactive). The differential viability (reversal) in assay [6] (H69AR cells + 2 uM doxorubicin) is 13.9% (inactive). Also, the results for the inhibition in assay [7] and in assay [8] were -1.79% (inactive) and -2.67% (inactive), respectively.

On to `COC(=O)c1ccc(CSc2nc3c(cnn3-c3ccc(F)cc3)c(=O)[nH]2)o1`, for which the viability in assay [1] is 99%; in assay [3], 99% (inactive); in assay [4], 65.3% (inactive); in assay [5], 92.5% (inactive); in assay [6] (setting [9]), 96.9%; in assay [6] (setting [10]), 92.5%. Further, in assay [2], the Her2 level was 101% (inactive). Moreover, in assay [6] (H69AR cells + 2 uM doxorubicin), the differential viability (reversal) was -4.38% (inactive). In addition, the inhibition in assay [7] is -2.19% (inactive); in assay [8], -1.9% (inactive).

For `Cc1cc(=O)n(C)c(=O)n1CCCCCN1CCCC1`, the viability in assay [1] is 96.5%; in assay [3], 96.5% (inactive); in assay [4], 100% (inactive); in assay [5], 99.8% (inactive); in assay [6] (setting [9]) it was 85.2%; in assay [6] (setting [10]), 99.8%. Moreover, the Her2 level in assay [2] is 80% (inactive). For the same molecule, the differential viability (reversal) in assay [6] (H69AR cells + 2 uM doxorubicin) was 14.7% (inactive). For the same molecule, the inhibition was -1.2% (inactive) in assay [7] and 0.48% (inactive) in assay [8].
